Among the data in ChEMBL document CHEMBL4513216, “Probing the Open Global Health Chemical Diversity Library for Multistage-Active Starting Points for Next-Generation Antimalarials” (ACS Infect Dis, 2020) are cytotoxicity values, retold here.

The series in a line: Toxicity liver stage against HepG2, at 10uM. The format is cell-based. More on the design: test concentration 10 uM, cell line HepG2-A16-CD81EGFP. Particulars: human, HepG2-A16-CD81EGFP cells; read-out: INHIBITION
The essentials:
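Uninfected HepG2-A16-CD81EGFP cells, 3 × 10^3 per well, 1536-well, plated on prespotted compound at 10 μM final, parasite-free screening media added to match infected plates; puromycin 10 μM positive, DMSO 0.5% negative; run in parallel with 48 h PbLuc assay at 37 °C, 5% CO2; viability by CellTiter-Glo luminescence, normalized to controls.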
For `CCn1cc(CNCCNc2ncc(Cl)cc2Cl)cn1`, the cytotoxicity at 10 µM was -4.27%.

For the molecule `CCn1nc(C)c(CN(CCOC)C(=O)c2ccc(=O)[nH]n2)c1C`, the cytotoxicity at 10 µM was -2.27%.

In the case of `N#CCCN(Cc1ccco1)C(=O)C1CCCc2ccccc21` (stereo not drawn), the cytotoxicity at 10 µM was -4.27%.

Regarding `CC(NC(=O)CSCC#N)c1ccc(F)cc1` (stereo not drawn), the cytotoxicity at 10 µM is -2.51%.

Turning to `Cc1noc(C)c1-c1cccc(C2CCCNC2)n1` (stereo not drawn), the cytotoxicity at 10 µM was -12.3%.

Take `CN(CCc1cn[nH]c1)Cc1nc(Cc2cccc(C(F)(F)F)c2)no1`: the cytotoxicity at 10 µM turned out to be 0.361%.

Consider `O=C(NC1CC1)N1CCCC2(CCCCN2)C1` (stereo not drawn), for which the cytotoxicity at 10 µM is 8.77%.

Turning to `CC1CN(C(=O)c2cc(=O)[nH]c3ccc(F)cc23)CCO1` (stereo not drawn), the cytotoxicity at 10 µM was determined as 19.3%.

As to `CCc1nccn1C1CCCN(C(=O)c2csc(COC)n2)C1` (stereo not drawn), the cytotoxicity at 10 µM is -8.11%.

Take `Cc1noc(C)c1NS(=O)(=O)c1cc(Cl)c(Cl)c(C(=O)O)c1`: the cytotoxicity at 10 µM worked out at 4.86%.

With `CC(C)(NC(=O)c1scnc1Cl)c1ccccc1`, the cytotoxicity at 10 µM is -10.9%.

Regarding `O=C(c1ccc(-n2cnnc2)cc1Cl)N1CCCC2(CCNC2)C1` (stereo not drawn), the cytotoxicity at 10 µM is -5.32%.

In the case of `CC(C)(C)[S+]([O-])CCNC(=O)c1cccc2ncccc12` (stereo not drawn), the cytotoxicity at 10 µM was -45.1%.

As for `CN(Cc1cc2n(n1)CCNC2)Cc1noc(C2CCC2)n1`, the cytotoxicity at 10 µM is 15.2%.

For `CCc1nc(N)sc1C(=O)N1CCC(c2cc(O)nc(C)n2)CC1`, the cytotoxicity at 10 µM was -2.56%.

Regarding `COC(=O)CCn1ccc(=O)c2cc(OC)ccc21`, the cytotoxicity at 10 µM was found to be 3.88%.

In the case of `CN(C)CCN1CCC2(CC1)CN(Cc1cccnc1)C(=O)CO2`, the cytotoxicity at 10 µM is -106%.

For `COc1ccc(C(CO)NC(=O)Nc2cccc(F)c2)cc1` (stereo not drawn), the cytotoxicity at 10 µM was -4.82%.

For the molecule `CN1CCN(C(=O)C2CCCN2c2ncnc3ccsc23)CC1` (stereo not drawn), the cytotoxicity at 10 µM is 9.19%.

`Cc1noc(C)c1CN1C[C@@H]2COC[C@@H](C(=O)N3CCCCO3)[C@@H]2C1`: the cytotoxicity at 10 µM is -71.7%.

Consider `Cn1ccnc1CN1CCC(F)(F)C2(CCN(c3cnccn3)C2)C1` (stereo not drawn), for which the cytotoxicity at 10 µM is 16.4%.

Turning to `CCN1CCn2cc(CNC(=O)c3cnn(C)c3)nc2C1`, the cytotoxicity at 10 µM was 8.88%.

Turning to `CCc1ccccc1OCCN1C[C@@H](NS(C)(=O)=O)[C@H](C(C)C)C1`, the cytotoxicity at 10 µM was -47.5%.

Consider `CSCC(C)(O)CNC(=O)c1cc(F)ccc1Br` (stereo not drawn), for which the cytotoxicity at 10 µM is -5.41%.

Regarding `COc1cc(Cl)ccc1CNC(=O)N(C)C(C)CS(C)(=O)=O` (stereo not drawn), the cytotoxicity at 10 µM was -50.1%.

As to `Cc1cc(NC(=O)CNC(C)(C)c2nc(C)c(C)s2)no1`, the cytotoxicity at 10 µM worked out at 13.3%.

On to `O=C(NC1CCCCC1)N1C[C@@H]2OCCN(C(=O)c3ccco3)[C@@H]2C1`, for which the cytotoxicity at 10 µM is -152%.

As to `CCN(CC1COc2ccccc2O1)C(=O)NCCCn1cncn1` (stereo not drawn), the cytotoxicity at 10 µM is -9.27%.

In the case of `O=C(c1ccc2c(c1)OCCO2)N1CCCC(n2ccnc2)C1` (stereo not drawn), the cytotoxicity at 10 µM is -16.3%.

With `O=C(NCc1ccccn1)[C@H]1COC[C@H]2CN(CC3CC3)C[C@H]21`, the cytotoxicity at 10 µM was -80.8%.

Turning to `CCOC(=O)N1CCN(C(=O)C2CC(=O)N(c3ccccc3Br)C2)CC1` (stereo not drawn), the cytotoxicity at 10 µM is -7.22%.

As for `OCCOc1ccc(NCc2cccc3cn[nH]c23)cn1`, the cytotoxicity at 10 µM is -4.13%.

`Cc1csc(CCNCc2cnc3c(c2)c(C)nn3C)n1`: the cytotoxicity at 10 µM came out at 5.76%.

On to `Cc1nc(O)cc([C@@H]2CN(S(=O)(=O)N(C)C)C[C@H]2c2ccccc2F)n1`, for which the cytotoxicity at 10 µM came out at 5.8%.

As to `Cc1[nH]n(C)c2nc(=O)cc(C(F)(F)C(F)(F)F)c1-2`, the cytotoxicity at 10 µM is -2.22%.

Turning to `CS(=O)(=O)N1CCN(C(=O)CN2CCCc3c(F)cc(F)cc32)CC1`, the cytotoxicity at 10 µM was -1.52%.

For `Cc1cc(C)n(CCC(=O)OCC(=O)N2CCc3sccc3C2)n1`, the cytotoxicity at 10 µM turned out to be 8.52%.

For the molecule `CC1CCN(C(=O)CN2CC(c3nc(C4CC4)no3)C2)CC1`, the cytotoxicity at 10 µM was -6.6%.

Take `COCCN(Cc1cccc(O)c1)CC1CC1`: the cytotoxicity at 10 µM worked out at 12.7%.

As to `CC(Cn1cccn1)NC(=O)NCc1cccnc1OC1CCCC1` (stereo not drawn), the cytotoxicity at 10 µM was 4.86%.

On to `COC(=O)c1cccn1C1CCN(C(=O)c2cc(F)ccc2F)CC1`, for which the cytotoxicity at 10 µM was -9.62%.

As for `Cc1cccc(CNC(=O)CCc2c(C)nc3cc(O)nn3c2C)n1`, the cytotoxicity at 10 µM is -4.03%.

`CC(=O)N1CCCN(c2nccc(-c3c(C)nn(C)c3C)n2)CC1`: the cytotoxicity at 10 µM amounted to 9.21%.

Turning to `COCC1c2c(cnn2C)CCN1C(=O)c1cscn1` (stereo not drawn), the cytotoxicity at 10 µM was -101%.

Turning to `Cn1nc(CNC(=O)c2cccc(C(F)(F)F)c2)c2c1CCOC2`, the cytotoxicity at 10 µM came to 4.07%.

In the case of `O=C(c1ccc(Cn2cnnn2)cc1)N1CCC(c2ccncc2)CC1`, the cytotoxicity at 10 µM is 0.571%.

For the molecule `CCS(=O)(=O)N1CCC(c2nc(C)c(C)c(N3CCCC3)n2)CC1`, the cytotoxicity at 10 µM is 1.27%.

`COCCc1noc(CN2CCOC(Cn3nc(C)cc3C)C2)n1` (stereo not drawn): the cytotoxicity at 10 µM was -6.66%.

On to `c1cnn(CCNCc2cnc(N3CCCC3)nc2)c1`, for which the cytotoxicity at 10 µM was -9.46%.

Take `Cc1cc(-c2ccc(=O)n(CCNC(=O)C3CC3)n2)c(C)o1`: the cytotoxicity at 10 µM was -10.2%.

Take `COCC(C)(C)NC(=O)CC(c1ccccc1)C(F)(F)F` (stereo not drawn): the cytotoxicity at 10 µM is -50.1%.

On to `Cc1cc(CN2CCc3nc(C)n(C)c(=O)c3CC2)[nH]n1`, for which the cytotoxicity at 10 µM is -7.92%.

Turning to `O=C(c1ccccc1-c1nc[nH]n1)N1CCOC(C(F)(F)F)C1` (stereo not drawn), the cytotoxicity at 10 µM is -0.359%.

For the molecule `N#Cc1cn(C2CC2)c(=O)n(CC(O)c2ccccc2C(F)(F)F)c1=O` (stereo not drawn), the cytotoxicity at 10 µM is -4.22%.

`Cc1ccc(CC(=O)N(C)CC2(O)CCCN(c3ccccn3)C2)s1` (stereo not drawn): the cytotoxicity at 10 µM was -14.1%.

For the molecule `CCn1ccnc1CN1CCN(CC(O)c2ccc(OC)cc2)CC1` (stereo not drawn), the cytotoxicity at 10 µM was -15.1%.

In the case of `CCS(=O)(=O)N1CCc2cc(C(=O)NC)c(N(C)C)nc2CC1`, the cytotoxicity at 10 µM was -141%.

On to `COCCN1CCO[C@H]2CN(Cc3cc[nH]n3)C[C@H]21`, for which the cytotoxicity at 10 µM was -105%.

For the molecule `c1cnc(-c2nc(CNC3CCc4ncnn4C3)cs2)nc1` (stereo not drawn), the cytotoxicity at 10 µM is -5.66%.

Regarding `COc1ccc(OCC2CCCN(c3nc(CO)cs3)C2)cc1` (stereo not drawn), the cytotoxicity at 10 µM is -0.715%.

Turning to `CNC(=O)C1CN(Cc2cc(C)on2)CCN(C(C)=O)C1` (stereo not drawn), the cytotoxicity at 10 µM was -3.02%.

On to `Cc1cccc(CNC2(CCO)CCOCC2)c1C`, for which the cytotoxicity at 10 µM is -14.9%.

Take `Cc1nc(CN2CCC3(CCCO3)CCC2=O)no1` (stereo not drawn): the cytotoxicity at 10 µM was -0.452%.

`CN(C)S(=O)(=O)N1CCCC(c2nccn2Cc2cccnc2)C1` (stereo not drawn): the cytotoxicity at 10 µM is 4.61%.

For the molecule `CC(C)(C)CNC(=O)CNC(=O)C1CC1`, the cytotoxicity at 10 µM was -1.15%.

Regarding `Cc1n[nH]c(C)c1NC(=O)CN(CC(O)c1ccc(F)cc1)C1CC1` (stereo not drawn), the cytotoxicity at 10 µM is -7.3%.

As for `Cc1ccc(NC2CCN(C(=O)c3ccc4c(c3)CCC4)CC2)nn1`, the cytotoxicity at 10 µM is -8.19%.

In the case of `CNc1ccc(C2CN(c3nc(C)cc(C)n3)CCO2)nc1` (stereo not drawn), the cytotoxicity at 10 µM was 0.575%.

For `O=C(Nc1ccc(=O)n(Cc2ccccc2Cl)c1)C1CC1`, the cytotoxicity at 10 µM is -6.57%.

With `O=S(=O)(NCC(O)c1ccoc1)c1ccc(Cl)s1` (stereo not drawn), the cytotoxicity at 10 µM is -9.34%.

On to `Cn1cc(C(=O)N2CCCC(c3ncc[nH]3)C2)cn1` (stereo not drawn), for which the cytotoxicity at 10 µM worked out at 1.95%.

With `N#Cc1ccc(F)c(CN2CCNC(=O)C2c2cccs2)c1` (stereo not drawn), the cytotoxicity at 10 µM is 11.5%.

For `COCC(=O)N1CCC(c2nccnc2Oc2cccnc2C)CC1`, the cytotoxicity at 10 µM turned out to be 6.79%.

For `CC(C)CNC(=O)Nc1cccc(OCC#N)c1`, the cytotoxicity at 10 µM was -0.353%.

In the case of `CCCN1CCC(NC(=O)c2csc(C)c2C)CC1`, the cytotoxicity at 10 µM is -137%.

As for `CCC(C)N(Cc1sccc1C)C(=O)c1cc(N)ccn1` (stereo not drawn), the cytotoxicity at 10 µM was 9.8%.

For the molecule `Cc1nccc(NCc2cc3n(n2)CCCN(S(C)(=O)=O)C3)n1`, the cytotoxicity at 10 µM was found to be 2.35%.

For `Cn1cc(NC(=O)N2CCN(Cc3cscn3)CC2)ccc1=O`, the cytotoxicity at 10 µM was determined as 3.67%.

For the molecule `COc1ccc(C(CNS(=O)(=O)c2cn(C)nc2C)N2CCCC2)cc1` (stereo not drawn), the cytotoxicity at 10 µM came out at 4.11%.

`COc1ccc(CNC(C)c2ccccc2Cl)c(OC)c1OC` (stereo not drawn): the cytotoxicity at 10 µM amounted to 8.01%.

As to `CCC[C@@H](NC(N)=O)C(=O)N1CCc2ccccc2CC1`, the cytotoxicity at 10 µM was determined as 7.79%.

In the case of `O=C(CCCN1CCCCC1)N1CCN(C(=O)c2ccc[nH]2)CC1`, the cytotoxicity at 10 µM turned out to be 57.8%.

For `OC1(CNCCN2CCc3ccccc32)CNCCOC1` (stereo not drawn), the cytotoxicity at 10 µM came out at 10.7%.

With `CN1CCCc2c1nc1c(c2N)CCCC1`, the cytotoxicity at 10 µM came out at 11.2%.

As for `Oc1cc(C2CCNCC2)nc(-c2ccsc2)n1`, the cytotoxicity at 10 µM is 4.06%.

For `Cc1cnn(CCNCC(=O)NCCOc2ccc(Cl)cc2)c1`, the cytotoxicity at 10 µM was -11.8%.

Turning to `COCc1cccc(NC(C(N)=O)c2ccc(Br)cc2)c1` (stereo not drawn), the cytotoxicity at 10 µM was 2.94%.

On to `COCC(O)CNC(=O)c1cnc(-c2ccccc2)nc1O` (stereo not drawn), for which the cytotoxicity at 10 µM was -10.2%.

As for `Cc1ncsc1C(=O)N1CC[C@@]2(O)CCN(C(=O)N3CCCC3)C[C@H]2C1`, the cytotoxicity at 10 µM is -14.2%.

Regarding `CCOc1ncnc2c1CCN(S(=O)(=O)c1ccccc1)CC2`, the cytotoxicity at 10 µM was -110%.

`CC(C)c1ocnc1C(=O)N1CCC2(CC1)OCCO2`: the cytotoxicity at 10 µM worked out at 0.0416%.

Take `N#Cc1ccc(CNC(=O)C2=NN(c3ccccc3)C(=O)CN2)cc1`: the cytotoxicity at 10 µM was -1.8%.

For `CCOc1ccc(-n2nnc(C(=O)O)c2-c2ccncc2)cc1`, the cytotoxicity at 10 µM is -4.14%.

As for `Cc1ccccc1-c1noc(CN2CCc3nn(C)c(=O)cc3C2)n1`, the cytotoxicity at 10 µM is -12.5%.

As to `COc1ccc(C(=O)N2CCCS2(=O)=O)cc1`, the cytotoxicity at 10 µM was -1.88%.

As for `CC(Cn1ccnc1)NC(=O)NCc1cccnc1OC1CCCC1` (stereo not drawn), the cytotoxicity at 10 µM is -13.3%.

Regarding `Cc1ncsc1CN1C[C@@H]2COC[C@]2(C(=O)NCc2ccccn2)C1`, the cytotoxicity at 10 µM is -108%.

As for `Cc1cc(C)n(-c2cncc(N3CCN(C(=O)C(C)(C)C)CC3)n2)n1`, the cytotoxicity at 10 µM is -3.22%.
